{"data": "Results pooled from the literature", "CDK9": "Cyclin-dependent kinase 9 (CDK9, Homo sapiens, UniProt P50750)", "CDK9 with cyclin T1": "Cyclin-dependent kinase 9, with cyclin T1 (CDK9, Homo sapiens, UniProt P50750)", "note": "Each line is one published result; the experiments were not run side by side."}
{"SMILES": "N#CC1(c2ccccn2)CCN(Cc2cc(C(=O)O)c(=O)n3ccccc23)CC1", "target": "CDK9", "assay": "cell-free assay, competition with immobilised ligand", "conditions": "1 µM", "measurement": "remaining binding", "result": "99%"}
{"SMILES": "Cn1cc(-c2cccc(N3CCc4c(sc5c4CC(C)(C)C5)C3=O)c2CO)cc(Nc2ccncn2)c1=O", "target": "CDK9 with cyclin T1", "assay": "enzyme activity, inhibitor", "conditions": "1 µM", "measurement": "inhibition", "result": "11%"}
{"SMILES": "Cn1cncc1[C@](O)(COc1ccc(C#N)cc1-c1ccc(OC(F)(F)F)cc1)c1ccc(C#N)cc1", "target": "CDK9", "assay": "cell-free assay, competition with immobilised ligand", "conditions": "1 µM", "measurement": "remaining binding", "result": "100%"}
{"SMILES": "COc1ncccc1-c1cnn2ccc(N3CCN(C(=O)OC(C)C)CC3)nc12", "target": "CDK9", "assay": "binding, competition with immobilised ligand", "conditions": "1 µM", "measurement": "remaining binding", "result": "93%"}
{"SMILES": "C#Cc1n[nH]c2c(-c3cn(C(C)c4ccccn4)c(=O)[nH]c3=O)cc(F)cc12 (centres unmarked)", "target": "CDK9 with cyclin T1", "assay": "enzyme activity, inhibitor", "conditions": "1 µM", "measurement": "inhibition", "result": "20.9%"}
{"SMILES": "Cc1nn(C)cc1-c1nc2c(N3CCN(Cc4ccc(Cl)cc4)CC3)c(Cl)cnc2[nH]1", "target": "CDK9", "assay": "binding, competition with immobilised ligand", "conditions": "1 µM", "measurement": "remaining binding", "result": "100%"}
{"SMILES": "O=c1[nH]c2ccccc2n1C1CCN(Cc2ccc(-c3[nH]c4cc5ncnc5cc4nc3-c3ccccc3)cc2)CC1", "target": "Cyclin-dependent kinase 9, with cyclin K (CDK9, Homo sapiens, UniProt P50750)", "assay": "cell-free assay", "conditions": "0.5 µM", "measurement": "remaining signal", "result": "108%"}
{"SMILES": "Nc1ncc(-c2nc(N3CCOCC3)nc(N3CCOCC3)n2)c(C(F)F)n1", "target": "CDK9", "assay": "binding, competition with immobilised ligand", "conditions": "10 µM", "measurement": "remaining binding", "result": "99%"}
